According to ChEMBL document CHEMBL3407478, “Development of a series of aryl pyrimidine kynurenine monooxygenase inhibitors as potential therapeutic agents for the treatment of Huntington's disease” (J Med Chem, 2015):
pIC50: −log10 of the molar value.

What was measured:
[1] = target: T1, Kynurenine 3-monooxygenase (Homo sapiens, UniProt O15229); test: Inhibition of human KMO transfected in CHO cells assessed as conversion of kynurenine to 3-hydroxykynurenine by LC-MS/MS analysis; format: cell-based
T1 sequence (O15229 whole entry): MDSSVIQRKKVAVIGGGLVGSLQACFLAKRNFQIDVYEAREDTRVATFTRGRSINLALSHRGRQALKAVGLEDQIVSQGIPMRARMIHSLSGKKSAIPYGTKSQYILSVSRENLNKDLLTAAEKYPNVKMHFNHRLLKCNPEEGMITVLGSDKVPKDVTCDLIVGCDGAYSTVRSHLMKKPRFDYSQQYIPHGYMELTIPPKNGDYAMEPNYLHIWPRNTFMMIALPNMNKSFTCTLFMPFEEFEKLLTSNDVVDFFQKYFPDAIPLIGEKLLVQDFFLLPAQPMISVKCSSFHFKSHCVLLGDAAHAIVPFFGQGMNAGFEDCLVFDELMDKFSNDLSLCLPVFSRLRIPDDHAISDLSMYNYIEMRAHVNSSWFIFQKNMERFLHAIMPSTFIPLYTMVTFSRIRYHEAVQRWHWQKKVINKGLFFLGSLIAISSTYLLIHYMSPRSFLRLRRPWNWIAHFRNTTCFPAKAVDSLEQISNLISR

[2] = Lipophilicity, log P of the compound at pH 7; format: physicochemical; settings: buffer
[3] = Permeability from apical to basolateral side in human Caco2 cells; format: ADME, cell-based; settings: Caco-2, read-out: permeability
[4] = target: T2, Kynurenine 3-monooxygenase (Rattus norvegicus, UniProt O88867); test: Inhibition of rat KMO assessed as conversion of kynurenine to 3-hydroxykynurenine by LC-MS/MS analysis
T2 sequence (O88867 whole entry): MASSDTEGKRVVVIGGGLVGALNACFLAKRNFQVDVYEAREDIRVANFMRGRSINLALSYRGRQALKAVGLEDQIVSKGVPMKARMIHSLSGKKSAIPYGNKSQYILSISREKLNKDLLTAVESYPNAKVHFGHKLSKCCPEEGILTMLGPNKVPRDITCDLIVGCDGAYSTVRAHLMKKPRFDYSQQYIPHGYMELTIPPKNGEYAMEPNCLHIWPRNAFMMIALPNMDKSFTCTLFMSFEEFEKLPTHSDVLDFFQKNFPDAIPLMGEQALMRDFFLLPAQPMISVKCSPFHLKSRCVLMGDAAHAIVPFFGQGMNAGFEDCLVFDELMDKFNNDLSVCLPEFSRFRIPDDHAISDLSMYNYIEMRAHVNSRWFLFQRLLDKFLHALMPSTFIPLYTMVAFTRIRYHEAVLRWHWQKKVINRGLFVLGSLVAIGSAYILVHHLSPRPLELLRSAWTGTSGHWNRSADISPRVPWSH
Method in brief: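 Mitochondrial fractions from mouse or rat liver tissue used as KMO source. Conversion of kynurenine to 3-hydroxykynurenine quantified by LC-MS/MS; IC50 averaged from triplicate tests.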

[5] = target: T1, Kynurenine 3-monooxygenase; test: Inhibition of KMO in human PBMC
[6] = target: T2, Kynurenine 3-monooxygenase; test: Inhibition of KMO in rat microglia cells; format: cell-based
Method in brief: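 Freshly isolated neonatal rat microglial cultures, induced to express KMO by a pro-inflammatory protocol. Exogenous KYN added; conversion to 3-HK monitored by mass spectrometry.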

Plasma [7] = test: Dose normalized AUC (0 to infinity) in Sprague-Dawley rat plasma at 6.2 mg equivalents/kg, iv; format: ADME, cell-free
[8] = MRT in Sprague-Dawley rat plasma at 6.2 mg equivalents/kg, iv; format: ADME, cell-free
Method in brief: (§1)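 Nonfasted male Sprague-Dawley rats (300−370 g). Single iv tail-vein dose of 6.2 mg equiv/kg (1.24 mg equiv/mL in DMSO:PEG400:water 10:40:50) or oral gavage of 12 mg equiv/kg (1.20 mg equiv/mL in 10% hydroxypropyl-β-cyclodextrin). Terminal bleeds under isoflurane (N = 3) at 0.083−24 h; heparin plasma; tissues snap-frozen.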

[9] = Volume of distribution at steady state in Sprague-Dawley rat plasma at 6.2 mg equivalents/kg, iv; format: ADME, cell-free; settings: read-out: Vdss; method in brief: as §1
[10] = Half life in Sprague-Dawley rat plasma at 12 mg equivalents/kg, po; format: ADME, cell-free
Brain = test: Dose normalized AUC (0 to infinity) in Sprague-Dawley rat brain at 6.2 mg equivalents/kg, iv; format: ADME, tissue-based; settings: in vivo
[11] = Tmax in Sprague-Dawley rat plasma at 10 mg equivalents/kg, po after 0.25 to 12 hrs; format: ADME, organism-based
Method in brief: (§2)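 Fed male Sprague-Dawley rats given a single oral dose of 10 mg equiv/kg as 2 mg equiv/mL in 10% hydroxypropyl-β-cyclodextrin. Plasma, CSF, kidney, liver, and cortex and striatum from nonperfused brains sampled from 0.25 to 12 h.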

Cerebrospinal fluid [12] = test: Dose normalized AUC (0 to infinity) in Sprague-Dawley rat CSF at 10 mg equivalents/kg, po after 0 to 8 hrs; format: ADME, organism-based; settings: in vivo
Method in brief: (§3)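 Male Sprague-Dawley rats given a single oral dose of 10 mg equiv/kg as a 2 mg equiv/mL solution in 10% hydroxypropyl-β-cyclodextrin. Plasma, liver, kidney, cortex, striatum and CSF levels were measured from 0.25 to 12 h. Brain tissue was taken from nonperfused brains. CSF AUCN covers 0–8 h because the elimination phase was undefined.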

Cerebrospinal fluid [13] = test: Dose normalized Cmax in Sprague-Dawley rat CSF at 10 mg equivalents/kg, po after 0.25 to 12 hrs; format: ADME, organism-based; settings: in vivo; method in brief: as §3
[14] = Tmax in Sprague-Dawley rat CSF at 10 mg equivalents/kg, po after 0.25 to 12 hrs; format: ADME, organism-based, Cerebrospinal fluid; method in brief: as §2
Cortex = test: Dose normalized Cmax in Sprague-Dawley rat cortex at 10 mg equivalents/kg, po after 0.25 to 12 hrs; format: ADME, organism-based; settings: in vivo; method in brief: as §3
[15] = Half life in Sprague-Dawley rat cortex at 10 mg equivalents/kg, po after 0.25 to 12 hrs; format: ADME, organism-based
Method in brief: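 Nonfasted male Sprague-Dawley rats; single oral dose 10 mg equiv/kg as 2 mg equiv/mL solution in 10% hydroxypropyl-β-cyclodextrin. Cortex taken from nonperfused brains, sampled 0.25 to 12 h after dosing. Drug measured by LC-MS/MS; half-life derived from concentration-time profile.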

Striatum = test: Dose normalized AUC (0 to infinity) in Sprague-Dawley rat striatum at 10 mg equivalents/kg, po after 0.25 to 12 hrs; format: ADME, organism-based; settings: in vivo; method in brief: as §3
[16] = Tmax in Sprague-Dawley rat striatum at 10 mg equivalents/kg, po after 0.25 to 12 hrs; format: ADME, organism-based; method in brief: as §2
[17] = Tmax in Sprague-Dawley rat kidney at 10 mg equivalents/kg, po after 0.25 to 12 hrs; format: ADME, organism-based; method in brief: as §2
Liver [18] = test: Dose normalized AUC (0 to infinity) in Sprague-Dawley rat liver at 10 mg equivalents/kg, po after 0.25 to 12 hrs; format: ADME, organism-based; settings: in vivo; method in brief: as §3
Liver [19] = test: Dose normalized Cmax in Sprague-Dawley rat liver at 10 mg equivalents/kg, po after 0.25 to 12 hrs; format: ADME, organism-based; settings: in vivo; method in brief: as §3
[20] = Half life in Sprague-Dawley rat liver at 10 mg equivalents/kg, po after 0.25 to 12 hrs; format: ADME, organism-based; method in brief: as §3
Plasma [21] = test: Dose normalized AUC (0 to infinity) in BCRP knock out FVB/N mouse plasma at 5 mg equivalents/kg, iv by LC-MS/MS analysis; format: ADME, organism-based; settings: in vivo
Method in brief: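 Male mice given a single 5 mg equiv/kg iv bolus: FVB wild type, Bcrp(−/−), Mdr1a/b(−/−) and Mdr1a/b(−/−)/Bcrp(−/−). Brain and plasma concentration–time profiles were used to derive dose-normalized AUC (0–infinity).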

[22] = Fraction unbound in mouse plasma; format: ADME, cell-free
Rattus norvegicus [23] = test: Inhibition of KMO in Sprague-Dawley rat plasma assessed as time duration for elevation in kynurenine plasma level at 10 mg/kg, po by […] analysis; format: functional
Method in brief: (§4)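 Sprague-Dawley rats given a single 10 mg/kg oral dose. KYN, 3-HK, KYNA and AA were quantified in plasma by LC-MS/MS at multiple time points.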

Rattus norvegicus [24] = test: Inhibition of KMO in Sprague-Dawley rat plasma assessed as time duration for reduction in 3-HK plasma level at 10 mg/kg, po by […] analysis; format: functional; method in brief: as §4
Rattus norvegicus [25] = test: Inhibition of KMO in Sprague-Dawley rat brain assessed as time duration for elevation in kynurenine plasma level at 10 mg/kg, po by […] analysis; format: functional
Rattus norvegicus [26] = test: Inhibition of KMO in Sprague-Dawley rat striatum brain microdialysate assessed as time duration for elevation in anthranilic acid level at 10 mg/kg, po by […] analysis; format: functional
Method in brief: (§5)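 Freely moving Sprague-Dawley rats given 10 mg/kg po, with a microdialysis probe implanted in the striatum. Dialysate was sampled over 0–240 min for free compound and for KYN, KYNA, AA and 3-HK, quantified by LC-MS/MS. Metabolite changes were compared with t = 0 min by 2-way ANOVA.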

Rattus norvegicus [27] = test: Inhibition of KMO in Sprague-Dawley rat striatum brain microdialysate assessed as time duration for elevation in 3-hydroxykynurenice acid level by 2-fold at 10 mg/kg, po by […] analysis; format: functional; method in brief: as §5
Rattus norvegicus [28] = test: Inhibition of KMO in po dosed Sprague-Dawley rat plasma assessed as elevation in kynurenic acid plasma level by […] analysis; format: functional, organism-based
Rattus norvegicus [29] = test: Inhibition of KMO in po dosed Sprague-Dawley rat plasma assessed as elevation in anthranilic acid plasma level by […] analysis; format: functional, organism-based
[30] = Oral bioavailability in Sprague-Dawley rat plasma at 12 mg equivalents/kg

SMILES: O=C(O)c1cc(-c2ccc(OC3CC3)c(Cl)c2)ncn1
- pIC50 [1]: 8.10
- logD [2]: 0.9
- Papp A→B [3]: 18.7 ×10⁻⁶ cm/s
- pIC50 [4]: 8.40
- pIC50 [5]: 7.09
- pIC50 [6]: 7.14
- AUC/dose (Plasma [7]): 12 µM·kg·h/mg
- MRT [8]: 66 min
- Vd [9]: 0.32 L/kg
- half-life [10]: 144 min
- AUC/dose (Brain): 0.23 µM·kg·h/mg
- Tmax [11]: 30 min
- AUC/dose (Cerebrospinal fluid [12]): 0.014 µM·kg·h/mg
- Cmax/dose (Cerebrospinal fluid [13]): 0.011 µM·kg/mg
- Tmax [14]: 30 min
- Cmax/dose (Cortex): 0.03 µM·kg/mg
- half-life [15]: 114 min
- AUC/dose (Striatum): 0.1 µM·kg·h/mg
- Tmax [16]: 30 min
- Tmax [17]: 30 min
- AUC/dose (Liver [18]): 20 µM·kg·h/mg
- Cmax/dose (Liver [19]): 9.3 µM·kg/mg
- half-life [20]: 150 min
- AUC/dose (Plasma [21]): 3.6 µM·kg·h/mg
- fraction unbound [22]: 0.036
- Time (Rattus norvegicus [23]): 8 h
- Time (Rattus norvegicus [24]): 8 h
- Time (Rattus norvegicus [25]): >=4 hr
- Time (Rattus norvegicus [26]): 40 min
- Time (Rattus norvegicus [27]): 160 min
- inhibition (Rattus norvegicus [28]): Dose-dependent effect
- inhibition (Rattus norvegicus [29]): Dose-dependent effect
- bioavailability [30]: 64%
